Results on 21 compounds are retold here after ChEMBL document CHEMBL1148311, “Synthesis of novel potent dipeptidyl peptidase IV inhibitors with enhanced chemical stability: interplay between the N-terminal amino acid alkyl side chain and the cyclopropyl group of alpha-aminoacyl-l-cis-4,5-methanoprolinenitrile-based inhibitors” (J Med Chem, 2004).

Structures are written as SMILES.

Series [1] is described as follows: Half-life in phosphate buffer at 39.5 C and pH 7.2. It is filed as ADME. The essentials: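 Aqueous solution stability of the dipeptide nitriles in phosphate buffer, pH 7.2, 39.5 °C. Reaction rate followed as disappearance of starting material by reverse-phase HPLC.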
For another series, the target named is Dipeptidyl peptidase 4 (Sus scrofa, UniProt P22411). The series is described as follows: In vitro inhibition of porcine Dipeptidylpeptidase IV.
Dipeptidyl peptidase 4, sequence (P22411 whole entry): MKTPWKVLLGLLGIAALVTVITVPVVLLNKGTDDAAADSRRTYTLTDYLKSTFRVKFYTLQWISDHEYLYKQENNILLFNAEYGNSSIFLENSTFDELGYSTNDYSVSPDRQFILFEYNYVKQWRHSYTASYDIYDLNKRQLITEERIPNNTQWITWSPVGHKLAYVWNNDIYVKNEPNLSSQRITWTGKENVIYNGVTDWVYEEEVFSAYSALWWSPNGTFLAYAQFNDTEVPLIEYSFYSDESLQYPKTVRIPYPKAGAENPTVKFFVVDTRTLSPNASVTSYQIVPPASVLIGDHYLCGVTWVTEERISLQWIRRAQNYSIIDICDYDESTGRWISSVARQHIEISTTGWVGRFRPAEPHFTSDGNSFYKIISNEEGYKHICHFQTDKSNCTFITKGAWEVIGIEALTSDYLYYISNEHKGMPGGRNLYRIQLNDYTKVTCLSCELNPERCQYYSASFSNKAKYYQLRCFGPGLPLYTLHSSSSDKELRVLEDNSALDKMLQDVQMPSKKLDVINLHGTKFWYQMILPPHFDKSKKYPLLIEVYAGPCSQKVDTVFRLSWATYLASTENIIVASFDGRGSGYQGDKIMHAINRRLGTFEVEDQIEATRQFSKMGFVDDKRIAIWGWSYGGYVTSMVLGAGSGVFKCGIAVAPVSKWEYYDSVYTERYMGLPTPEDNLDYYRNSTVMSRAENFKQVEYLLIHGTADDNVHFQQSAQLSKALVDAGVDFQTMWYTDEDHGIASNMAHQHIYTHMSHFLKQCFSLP

A word on the half-life: it is the time in which the quantity being followed falls by half. Read a low half-life as rapid decline. For the compound `CC(C)(C)[C@H](N)C(=O)N1CCC[C@H]1C#N.O=C(O)C(F)(F)F`, the half-life in series [1] is 27 h.

As for `CCC(C)C(N)C(=O)N1CCC[C@H]1C#N.Cl` (some centres undefined), the half-life in series [1] is 5 h.

A word on the Ki: it is the dissociation constant of the complex between target and ligand, obtained from inhibition or displacement. Low values mean higher affinity, high ones lower affinity. As for `CC1(C(N)C(=O)N2C(C#N)C[C@@H]3C[C@@H]32)CCC1` (some centres undefined), the affinity at Dipeptidyl peptidase 4, expressed as Ki, was 11 nM.

Compound `N#CC1C[C@@H]2C[C@@H]2N1C(=O)C(N)C1CCC1` (some centres undefined) yielded a Ki at Dipeptidyl peptidase 4 of 12 nM.

Consider `CCC(C)[C@H](N)C(=O)N1C(C#N)C[C@@H]2C[C@@H]21.O=C(O)C(F)(F)F` (some centres undefined), for which the half-life in series [1] was 22 h. Also, the Ki on Dipeptidyl peptidase 4 stood at 25 nM.

Consider `CCC(C)[C@H](N)C(=O)N1C[C@H]2C[C@H]2C1C#N.O=C(O)C(F)(F)F` (some centres undefined), for which the half-life in series [1] is 4 h. Besides, the Ki at Dipeptidyl peptidase 4 came to 15 nM.

In the case of `CN[C@H](C(=O)N1C(C#N)C[C@@H]2C[C@@H]21)C(C)C` (some centres undefined), on Dipeptidyl peptidase 4, the Ki was determined as 1940 nM.

The compound `N#CC1C[C@@H]2C[C@@H]2N1C(=O)[C@@H](N)Cc1ccccc1` (some centres undefined) had a Ki at Dipeptidyl peptidase 4 of 65 nM.

The compound `N#CC1C[C@@H]2C[C@@H]2N1C(=O)C(N)C1CCCCC1.O=C(O)C(F)(F)F` (some centres undefined) showed a half-life in series [1] of 19 h. On Dipeptidyl peptidase 4, this compound returned a Ki of 15 nM.

`CCC(C)[C@H](N)C(=O)N1C(C#N)C[C@H]2C[C@H]21` (some centres undefined) registered a Ki at Dipeptidyl peptidase 4 of 1620 nM.

`CC(C)(C)[C@H](N)C(=O)N1C[C@H]2C[C@H]2C1C#N.O=C(O)C(F)(F)F` (some centres undefined) showed a half-life in series [1] of 4 h. At Dipeptidyl peptidase 4, this compound showed a Ki of 14 nM.

For the compound `N#CC1C[C@@H]2C[C@@H]2N1C(=O)C(N)C1CCCC1` (some centres undefined), affinity on Dipeptidyl peptidase 4 was put at a Ki of 4 nM.

Compound `CC1(C(N)C(=O)N2C(C#N)C[C@@H]3C[C@@H]32)CCCC1.O=C(O)C(F)(F)F` (some centres undefined) had a half-life in series [1] of 24 h. For the same compound, at Dipeptidyl peptidase 4, the affinity corresponds to a Ki of 7 nM.

With `CC(C)[C@H](N)C(=O)N1C[C@H]2C[C@H]2C1C#N.O=C(O)C(F)(F)F` (some centres undefined), the half-life in series [1] is 2 h. At Dipeptidyl peptidase 4, this compound displayed a Ki of 12 nM.

`CC(C)[C@H](N)C(=O)N1C(C#N)C[C@H]2C[C@H]21.O=C(O)C(F)(F)F` (some centres undefined) gave a half-life in series [1] of 28 h. Moreover, the Ki at Dipeptidyl peptidase 4 was found to be 29 nM.

In series [1], `CC(C)(C)[C@H](N)C(=O)N1C(C#N)C[C@@H]2C[C@@H]21` (some centres undefined) had a half-life of 42 h. The compound also displayed a Ki at Dipeptidyl peptidase 4 of 7 nM.

`CSCC[C@H](N)C(=O)N1C(C#N)C[C@@H]2C[C@@H]21` (some centres undefined) came in with a Ki at Dipeptidyl peptidase 4 of 135 nM.

For `N#CC1C[C@@H]2C[C@@H]2N1C(=O)C1CCCCN1` (some centres undefined), at Dipeptidyl peptidase 4, the Ki was 10000 nM.

Take `N#CC1C[C@@H]2C[C@@H]2N1C(=O)[C@@H](N)Cc1c[nH]c2ccccc12` (some centres undefined): on Dipeptidyl peptidase 4, the affinity corresponds to a Ki of 230 nM.

For the compound `CC1(C(N)C(=O)N2C(C#N)C[C@@H]3C[C@@H]32)CCCCC1` (some centres undefined), the affinity on Dipeptidyl peptidase 4 corresponds to a Ki of 8 nM.

Regarding `CCC(C)[C@H](N)C(=O)N1CC[C@@H]2C[C@@]21C#N` (some centres undefined), the Ki at Dipeptidyl peptidase 4 was determined as 7500 nM.
